Assay results published in ChEMBL document CHEMBL4823291, “Discovery of 5,6,7,8-tetrahydropyrido[3,4-d]pyrimidine derivatives as novel selective Axl inhibitors” (Bioorg Med Chem Lett, 2021).
In brackets after ≈: the same amount, converted by molar mass.

Key:
[1] = Cmax in CAnN.Cg-Foxnlnu/CrlCrlj mouse plasma at 100 mg/kg, po single dose measured up to 24 hrs by liquid chromatography tandem mass spectrometry; type: ADME, organism-based; design: route oral, dose 100 mg/kg, time <=24
[2] = Metabolic stability in human liver microsomes assessed as residual ratio at 0.1 uM for 30 mins; type: ADME, Microsome; settings: read-out: Stabilty
How it was run: (§1)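 Compound incubated at 0.1 µM for 30 min with human or mouse liver microsomes. Residual ratio of parent determined afterwards.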

[3] = test system: CYP3A; test: Time dependent inhibition of CYP3A in human liver microsomes assessed as enzyme remaining activity using cocktail of probe CYP as substrate at 50 uM; type: ADME; settings: probe cocktail of CYP probe substrates, read-out: Activity
How it was run: (§2)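 Time-dependent CYP inhibition in human liver microsomes, with test compound at 50 µM and a cocktail of probe CYP substrates.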

[4] = biological target: CYP2C9 (Homo sapiens, UniProt P11712); test: Time dependent inhibition of CYP2C9 in human liver microsomes assessed as enzyme remaining activity using cocktail of probe CYP as substrate at 50 uM; type: ADME; settings: probe cocktail of CYP probe substrates, read-out: Activity; how it was run: as §2
[5] = Metabolic stability in mouse liver microsomes assessed as residual ratio at 0.1 uM for 30 mins; type: ADME, Microsome; settings: read-out: Stabilty; how it was run: as §1
[6] = biological target: CYP2D6 (Homo sapiens, UniProt P10635); test: Time dependent inhibition of CYP2D6 in human liver microsomes assessed as enzyme remaining activity using cocktail of probe CYP as substrate at 50 uM; type: ADME; settings: probe cocktail of CYP probe substrates, read-out: Activity; how it was run: as §2
[7] = Cmax in CAnN.Cg-Foxnlnu/CrlCrlj mouse plasma at 50 mg/kg, po single dose measured up to 24 hrs by liquid chromatography tandem mass spectrometry; type: ADME, organism-based; design: route oral, dose 50 mg/kg, time <=24
[8] = Tmax in CAnN.Cg-Foxnlnu/CrlCrlj mouse plasma at 100 mg/kg, po single dose measured up to 24 hrs by liquid chromatography tandem mass spectrometry; type: ADME, organism-based
[9] = biological target: T1, Tyrosine-protein kinase Mer (Homo sapiens, UniProt Q12866); test: Inhibition of Mer (unknown origin) by cell free assay
T1 sequence (Q12866 whole entry): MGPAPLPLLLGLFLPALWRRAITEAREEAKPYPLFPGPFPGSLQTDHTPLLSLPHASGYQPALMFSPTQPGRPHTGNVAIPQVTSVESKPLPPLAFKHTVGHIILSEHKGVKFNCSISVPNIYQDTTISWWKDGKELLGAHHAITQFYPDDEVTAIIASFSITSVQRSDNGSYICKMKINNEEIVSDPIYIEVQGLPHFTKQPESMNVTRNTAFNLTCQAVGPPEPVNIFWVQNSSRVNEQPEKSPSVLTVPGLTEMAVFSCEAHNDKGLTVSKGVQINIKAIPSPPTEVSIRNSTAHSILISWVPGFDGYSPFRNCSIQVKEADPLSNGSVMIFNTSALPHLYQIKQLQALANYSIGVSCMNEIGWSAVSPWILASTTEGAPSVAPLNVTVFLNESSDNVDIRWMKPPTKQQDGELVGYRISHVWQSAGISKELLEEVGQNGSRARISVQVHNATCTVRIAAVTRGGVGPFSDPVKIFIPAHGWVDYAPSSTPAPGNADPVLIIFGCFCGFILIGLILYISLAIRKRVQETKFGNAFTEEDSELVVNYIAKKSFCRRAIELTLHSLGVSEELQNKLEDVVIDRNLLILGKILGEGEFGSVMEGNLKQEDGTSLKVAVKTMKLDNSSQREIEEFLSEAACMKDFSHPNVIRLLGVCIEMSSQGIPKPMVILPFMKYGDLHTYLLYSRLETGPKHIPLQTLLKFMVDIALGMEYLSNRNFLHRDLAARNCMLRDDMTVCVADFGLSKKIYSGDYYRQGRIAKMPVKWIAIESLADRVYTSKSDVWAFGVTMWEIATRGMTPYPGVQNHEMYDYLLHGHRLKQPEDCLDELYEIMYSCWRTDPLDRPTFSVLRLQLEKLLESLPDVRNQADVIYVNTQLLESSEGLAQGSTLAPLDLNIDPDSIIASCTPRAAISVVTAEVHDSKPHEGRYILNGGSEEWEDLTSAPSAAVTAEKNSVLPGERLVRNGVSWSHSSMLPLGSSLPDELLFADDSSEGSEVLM

[10] = Tmax in CAnN.Cg-Foxnlnu/CrlCrlj mouse plasma at 50 mg/kg, po single dose measured up to 24 hrs by liquid chromatography tandem mass spectrometry; type: ADME, organism-based
[11] = Solubility in PBS; type: physicochemical
How it was run: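 Solubility measured in Dulbecco's phosphate-buffered saline.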

[12] = Cmax in CAnN.Cg-Foxnlnu/CrlCrlj mouse plasma at 25 mg/kg, po single dose measured up to 24 hrs by liquid chromatography tandem mass spectrometry; type: ADME, organism-based; design: route oral, dose 25 mg/kg, time <=24
[13] = biological target: T2, Tyrosine-protein kinase receptor UFO (Homo sapiens, UniProt P30530); test: Inhibition of Axl (unknown origin) by cell free assay
T2 sequence (P30530 whole entry): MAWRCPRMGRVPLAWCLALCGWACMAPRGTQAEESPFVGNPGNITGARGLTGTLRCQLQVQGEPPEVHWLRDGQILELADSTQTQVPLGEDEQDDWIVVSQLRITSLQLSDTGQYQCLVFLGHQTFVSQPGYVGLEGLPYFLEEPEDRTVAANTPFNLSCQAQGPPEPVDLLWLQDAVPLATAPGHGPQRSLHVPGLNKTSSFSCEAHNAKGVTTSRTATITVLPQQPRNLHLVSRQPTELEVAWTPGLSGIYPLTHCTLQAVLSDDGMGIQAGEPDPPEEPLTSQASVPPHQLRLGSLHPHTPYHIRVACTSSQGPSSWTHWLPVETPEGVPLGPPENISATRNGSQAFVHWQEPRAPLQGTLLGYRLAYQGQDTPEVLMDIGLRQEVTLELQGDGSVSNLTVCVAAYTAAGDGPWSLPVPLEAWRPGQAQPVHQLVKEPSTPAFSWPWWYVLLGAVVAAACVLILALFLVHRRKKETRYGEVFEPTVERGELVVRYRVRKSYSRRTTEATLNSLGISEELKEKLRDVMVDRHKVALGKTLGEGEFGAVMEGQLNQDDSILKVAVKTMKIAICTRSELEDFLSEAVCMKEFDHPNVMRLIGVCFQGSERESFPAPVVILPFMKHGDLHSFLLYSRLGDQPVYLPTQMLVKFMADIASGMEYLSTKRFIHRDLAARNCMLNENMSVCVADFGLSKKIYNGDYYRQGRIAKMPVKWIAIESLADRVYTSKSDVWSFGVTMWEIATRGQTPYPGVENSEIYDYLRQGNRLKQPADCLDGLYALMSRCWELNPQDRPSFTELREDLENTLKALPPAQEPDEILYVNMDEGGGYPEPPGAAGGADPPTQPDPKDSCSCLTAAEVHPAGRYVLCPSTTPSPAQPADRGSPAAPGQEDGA

[14] = test system: BaF3; test: Ratio of IC50 for Mer in mouse BaF3 cells to IC50 for Axl in mouse BaF3 cells; type: cell-based

Sequence of CYP2D6 (P10635 whole entry): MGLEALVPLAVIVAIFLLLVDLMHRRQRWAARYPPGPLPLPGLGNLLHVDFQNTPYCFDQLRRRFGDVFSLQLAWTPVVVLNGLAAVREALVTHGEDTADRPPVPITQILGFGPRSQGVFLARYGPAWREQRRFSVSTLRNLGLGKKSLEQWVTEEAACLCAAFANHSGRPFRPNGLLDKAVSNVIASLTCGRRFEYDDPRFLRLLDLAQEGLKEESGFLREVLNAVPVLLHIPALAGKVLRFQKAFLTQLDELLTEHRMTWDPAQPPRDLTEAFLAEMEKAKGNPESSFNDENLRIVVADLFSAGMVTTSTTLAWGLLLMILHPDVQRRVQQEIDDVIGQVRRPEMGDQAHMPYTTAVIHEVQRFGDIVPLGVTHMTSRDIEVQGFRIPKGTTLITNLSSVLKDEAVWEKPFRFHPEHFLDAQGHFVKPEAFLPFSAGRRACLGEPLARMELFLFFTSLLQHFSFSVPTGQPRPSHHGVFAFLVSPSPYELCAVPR
Sequence of CYP2C9 (P11712 whole entry): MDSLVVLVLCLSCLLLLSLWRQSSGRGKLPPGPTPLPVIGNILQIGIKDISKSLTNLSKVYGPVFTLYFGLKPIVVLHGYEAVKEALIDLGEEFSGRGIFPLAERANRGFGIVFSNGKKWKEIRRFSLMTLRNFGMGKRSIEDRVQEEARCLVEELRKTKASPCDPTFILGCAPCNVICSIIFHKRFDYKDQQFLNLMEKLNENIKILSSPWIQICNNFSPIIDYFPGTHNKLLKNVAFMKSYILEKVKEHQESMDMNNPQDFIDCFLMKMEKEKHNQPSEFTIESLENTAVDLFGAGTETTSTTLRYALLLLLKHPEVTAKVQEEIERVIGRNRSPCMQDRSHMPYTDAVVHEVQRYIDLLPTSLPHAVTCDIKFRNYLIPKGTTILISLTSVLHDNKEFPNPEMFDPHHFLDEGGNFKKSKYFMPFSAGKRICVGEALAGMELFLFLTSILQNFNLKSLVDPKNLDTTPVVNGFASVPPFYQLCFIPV

- Cmax [1]: 10900 ng/mL
- remaining at 0.5 h, 0.1 µM [2]: 99%
- activity at 50 µM [3]: 51%
- activity at 50 µM [4]: 87%
- remaining at 0.5 h, 0.1 µM [5]: 66.3%
- activity at 50 µM [6]: 83%
- Cmax [7]: 5290 ng/mL
- Tmax [8]: 1 h
- IC50 [9]: 190 nM
- Tmax [10]: 1 h
- solubility [11]: 83 µM (≈ 55.5 µg/mL)
- Cmax [12]: 2340 ng/mL
- IC50 [13]: 5.2 nM
Structure (SMILES): Cc1ccc(-n2c(=O)c(C(=O)Nc3ccc(Oc4ncnc5c4CCN(CC4CCN(C)CC4)C5)c(F)c3)cn(C3CCCC3)c2=O)nc1
- Ratio IC50 [14]: 6.4
